Source: ChEMBL document CHEMBL3745692, “Novel iodoacetamido benzoheterocyclic derivatives with potent antileukemic activity are inhibitors of STAT5 phosphorylation” (Eur J Med Chem, 2016)

Experiments:
[1] = test system: K562; test: Cell cycle arrest in human K562 cells assessed as accumulation at G1 phase at 2 uM for 24 hrs by propidium iodide staining based flow cytometry (reference value: 39.27%); type: functional
Procedure, shortened: (§1)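 K562 cells were exposed to compound for 24 h. They were then washed in ice-cold PBS and resuspended at 1×10^6/mL in a hypotonic solution of propidium iodide 50 µg/mL in 0.1% sodium citrate with 0.03% NP-40. After 30 min, DNA content was read by flow cytometry as single-parameter histograms and cell cycle phase distribution (%) was modelled.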

[2] = species on record: Bos taurus; test: Inhibition of [3H]colchicine binding to bovine tubulin at 5 uM by DEAE-cellulose filter method
Procedure, shortened: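 Reaction mixtures contained 1 µM tubulin, 5 µM [3H]colchicine and 5 µM test compound. Result is given as % inhibition of colchicine binding ± SD.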

[3] = test system: K562; test: Induction of apoptosis in human K562 cells after 48 hrs by annexinV and propidium iodide staining based flow cytometry; type: functional, cell-based; conditions: K562, 48 h
Procedure, shortened: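 After 48 h drug exposure, 1×10^6 cells were washed in PBS and spun at 200×g for 5 min. They were stained with FITC-annexin V plus propidium iodide for 15 min at 20 °C and annexin V-positive cells counted by flow cytometry. Apoptosis was also scored morphologically with acridine orange/ethidium bromide, counting at least 300 cells. AC50 is the concentration inducing apoptosis in 50% of cells; mean ± SE from two to three experiments.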

[4] = test system: K562; test: Cell cycle arrest in human K562 cells assessed as accumulation at S-phase at 2 uM for 24 hrs by propidium iodide staining based flow cytometry (reference value: 47.84%); type: functional; procedure, shortened: as §1
[5] = test system: K562; test: Antiproliferative activity against human K562 cells after 48 hrs by trypan blue dye exclusion assay; type: functional, cell-based; conditions: K562, 48 h
[6] = molecular target: Tubulin (Bos taurus, UniProt Q6B856+Q862L2+Q862F3); test: Inhibition of bovine brain tubulin polymerization by spectrophotometry
Procedure, shortened: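 Bovine brain tubulin (10 µM) was pre-incubated with varying compound concentrations in glutamate buffer at 30 °C, then cooled to 0 °C. GTP was added ([…] final) and the mixture warmed to 30 °C. Assembly was followed by turbidity at 350 nm.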

[7] = test system: K562; test: Cell cycle arrest in human K562 cells assessed as accumulation at G2M-phase at 2 uM for 24 hrs by propidium iodide staining based flow cytometry (reference value: 12.89%); type: functional; procedure, shortened: as §1
[8] = molecular target: T1, Signal transducer and activator of transcription 5A (Homo sapiens) (UniProt P42229); test: Inhibition of STAT5 phosphorylation in human K562 cells at 2 uM after 24 hrs by flow cytometry (reference value: 315.56); type: cell-based
T1 sequence (whole entry): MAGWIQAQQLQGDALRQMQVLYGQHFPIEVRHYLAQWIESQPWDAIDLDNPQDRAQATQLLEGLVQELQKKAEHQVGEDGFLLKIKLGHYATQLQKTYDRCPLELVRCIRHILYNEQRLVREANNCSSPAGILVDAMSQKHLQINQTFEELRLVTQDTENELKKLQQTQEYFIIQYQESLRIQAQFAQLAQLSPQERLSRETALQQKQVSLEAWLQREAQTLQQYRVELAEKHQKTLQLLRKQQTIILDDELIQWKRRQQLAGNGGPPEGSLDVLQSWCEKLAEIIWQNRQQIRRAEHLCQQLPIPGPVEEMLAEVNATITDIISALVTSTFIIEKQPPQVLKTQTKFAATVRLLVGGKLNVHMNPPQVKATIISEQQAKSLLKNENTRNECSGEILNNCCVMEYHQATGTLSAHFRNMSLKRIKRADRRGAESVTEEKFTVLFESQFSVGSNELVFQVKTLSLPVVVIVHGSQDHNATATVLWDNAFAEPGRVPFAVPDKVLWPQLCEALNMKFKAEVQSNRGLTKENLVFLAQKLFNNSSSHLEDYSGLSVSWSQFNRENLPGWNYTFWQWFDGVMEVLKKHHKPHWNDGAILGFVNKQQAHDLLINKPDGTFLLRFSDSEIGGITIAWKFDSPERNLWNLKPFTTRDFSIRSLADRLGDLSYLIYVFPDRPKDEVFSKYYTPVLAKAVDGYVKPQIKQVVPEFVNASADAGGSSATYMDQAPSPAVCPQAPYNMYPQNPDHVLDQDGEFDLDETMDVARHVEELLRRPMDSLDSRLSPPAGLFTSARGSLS
Procedure, shortened: (§2)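 After 24 h exposure, about 1×10^6 K562 cells were PBS-washed and fixed/permeabilised for 20 min at 4 °C. They were then stained for 30 min at 4 °C with PE-conjugated anti-pSTAT5 monoclonal antibody, with an isotype antibody as control. Median fluorescence was read by flow cytometry and compared with untreated cells stained for pSTAT5.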

[9] = molecular target: T1, Signal transducer and activator of transcription 5A (Homo sapiens); test: Inhibition of STAT5 phosphorylation in human K562 cells at 2 uM after 24 hrs by flow cytometry relative to control; type: cell-based
Procedure, shortened: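 K562 cells were exposed for 24 h. About 1×10^6 cells were fixed and permeabilized for 20 min at 4 °C, then stained for 30 min at 4 °C with PE-conjugated anti-pSTAT5 monoclonal antibody; an isotype IgG1 antibody served as the background control. Median fluorescence was read by flow cytometry and compared with untreated cells stained for pSTAT5.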

[10] = molecular target: T1, Signal transducer and activator of transcription 5A (Homo sapiens); test: Inhibition of STAT5 phosphorylation in human K562 cells at 3 uM after 24 hrs by flow cytometry (reference value: 315.56); type: cell-based; procedure, shortened: as §2
[11] = test system: K562; test: Cell cycle arrest in human K562 cells assessed as accumulation at G2M-phase at 3 uM for 24 hrs by propidium iodide staining based flow cytometry (reference value: 12.89%); type: functional
Procedure, shortened: (§3)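 K562 cells in RPMI 1640 with 10% FCS, penicillin/streptomycin and L-glutamine, 5% CO2, 37 °C; exposed 24 h. Cells washed in ice-cold PBS, resuspended at 1×10^6/mL in hypotonic solution of propidium iodide 50 µg/mL in 0.1% sodium citrate plus 0.03% nonidet P-40 for 30 min. DNA content read as single-parameter flow cytometry histograms; phase distribution modelled.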

[12] = test system: K562; test: Cell cycle arrest in human K562 cells assessed as accumulation at S-phase at 3 uM for 24 hrs by propidium iodide staining based flow cytometry (reference value: 47.84%); type: functional; procedure, shortened: as §3
[13] = test system: K562; test: Cell cycle arrest in human K562 cells assessed as accumulation at G1 phase at 3 uM for 24 hrs by propidium iodide staining based flow cytometry (reference value: 39.27%); type: functional; procedure, shortened: as §3
[14] = molecular target: T1, Signal transducer and activator of transcription 5A (Homo sapiens); test: Inhibition of STAT5 phosphorylation in human K562 cells at 3 uM after 24 hrs by flow cytometry relative to control; type: cell-based; procedure, shortened: as §2
[15] = test system: K562; test: Cell cycle arrest in human K562 cells assessed as accumulation at G1 phase at 0.75 uM for 24 hrs by propidium iodide staining based flow cytometry (reference value: 39.27%); type: functional; procedure, shortened: as §1
[16] = molecular target: T1, Signal transducer and activator of transcription 5A (Homo sapiens); test: Inhibition of STAT5 phosphorylation in human K562 cells at 0.75 uM after 24 hrs by flow cytometry (reference value: 315.56); type: cell-based; procedure, shortened: as §2
[17] = test system: K562; test: Cell cycle arrest in human K562 cells assessed as accumulation at S-phase at 0.75 uM for 24 hrs by propidium iodide staining based flow cytometry (reference value: 47.84%); type: functional; procedure, shortened: as §1
[18] = test system: K562; test: Cell cycle arrest in human K562 cells assessed as accumulation at G2M-phase at 0.75 uM for 24 hrs by propidium iodide staining based flow cytometry (reference value: 12.89%); type: functional; procedure, shortened: as §1

## COc1cc(C(=O)c2c(NC(=O)CI)c3cccc(OC)c3n2C)cc(OC)c1OC
[1]
  Activity: 77.64%
[2]
  inhibition: 38%
[3]
  AC50: 4.6 µM
[4]
  Activity: 19.55%
[5]
  IC50: 0.8 µM
[6]
  IC50: 2 µM
[7]
  Activity: 2.81%
[8]
  Flu intensity: 58.2

## COc1cc(C(=O)c2cc3c(NC(=O)CI)cccc3o2)cc(OC)c1OC
[1]
  Activity: 33.67%
[3]
  AC50: 4.5 µM
[4]
  Activity: 53.09%
[5]
  IC50: 0.8 µM
[7]
  Activity: 16.24%
[8]
  Flu intensity: 272

## COc1cc(C(=O)c2oc3ccc(NC(=O)CI)cc3c2C)cc(OC)c1OC
[3]
  AC50: 26.8 µM
[5]
  IC50: 18 µM

## COc1cc2oc(C(=O)c3cc(OC)c(OC)c(OC)c3)cc2cc1NC(=O)CI
[1]
  Activity: 43.33%
[3]
  AC50: 2 µM
[4]
  Activity: 52.26%
[9]
  inhibition: 29%
[5]
  IC50: 0.4 µM
[7]
  Activity: 4.41%
[8]
  Flu intensity: 225

## COc1cc(C(=O)c2[nH]c3ccccc3c2NC(=O)CI)cc(OC)c1OC
[3]
  AC50: 2.4 µM
[10]
  Flu intensity: 222
[11]
  Activity: 9.39%
[5]
  IC50: 0.5 µM
[12]
  Activity: 57.79%
[13]
  Activity: 31.82%
[14]
  inhibition: 30%

## COc1cc(C(=O)c2cc3ccc(NC(=O)CI)cc3o2)cc(OC)c1OC
[3]
  AC50: 2.9 µM
[10]
  Flu intensity: 289
[11]
  Activity: 11.1%
[5]
  IC50: 0.6 µM
[12]
  Activity: 51.3%
[13]
  Activity: 37.06%

## COc1cc(C(=O)c2c(NC(=O)CI)c3ccccc3n2C)cc(OC)c1OC
[3]
  AC50: 8.2 µM
[5]
  IC50: 4.3 µM

## COc1cc(C(=O)c2sc3ccccc3c2NC(=O)CI)cc(OC)c1OC
[3]
  AC50: 28 µM
[5]
  IC50: 18 µM

## COc1ccc(C(=O)c2oc3ccccc3c2NC(=O)CI)cc1
[3]
  AC50: 6.8 µM
[5]
  IC50: 2.9 µM

## COc1cc(C(=O)c2cc3cc(NC(=O)CI)cc(OC)c3o2)cc(OC)c1OC
[15]
  Activity: 34.66%
[3]
  AC50: 2.2 µM
[5]
  IC50: 0.4 µM
[16]
  Flu intensity: 316
[17]
  Activity: 57.32%
[18]
  Activity: 8.02%

## COc1ccc(C(=O)c2oc3ccccc3c2NC(=O)CI)cc1OC
[3]
  AC50: 48 µM
[5]
  IC50: 22 µM
